Experimental data: ChEMBL document CHEMBL5625188, “Exploring diverse reactive warheads for the design of SARS-CoV-2 main protease inhibitors” (Eur J Med Chem, 2023)

How the values were obtained:
[1] = molecular target: T1, Replicase polyprotein 1ab (Severe acute respiratory syndrome coronavirus 2, UniProt P0DTD1); experiment: Inhibition of MPro of SARS CoV-2 BetaCoV/Wuhan/WIV04/2019 preincubated for 30 mins followed by substrate addition measured for 1 hr by FRET assay
[2] = Cytotoxicity against African green monkey Vero cells incubated for 5 days by neutral red uptake assay; assay type: toxicity, cell-based; conditions: chlorocebus sabaeus, time 5 day; for CC50: vero, 120 h; for CC50 at 120 h: Vero cells
Method in brief: (§1)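 Vero E6 cells were kept in DMEM with 5% heat-inactivated FBS at 37 °C, 5% CO2, and seeded at 80,000 cells/mL. Neutral red uptake used 40 μg/mL dye for 2–4 h, read at 540 nm. CC50 came from a variable-slope dose-response fit.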

[3] = Cytotoxicity against human Calu-3 cells infected with SARS CoV-2 USA-WA1/2020 clinical isolate assessed as reduction in cell viability incubated for 48 hrs by imaging analysis; assay type: toxicity, cell-based
[4] = Cytotoxicity against African green monkey Vero cells; assay type: toxicity, cell-based; conditions: chlorocebus sabaeus; method in brief: as §1
[5] = molecular target: T1, Replicase polyprotein 1ab; experiment: Inhibition of SARS-CoV-2 MPro
Method in brief: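 FRET substrate was added to 10 μM final. Fluorescence (ex 360, em 460 nm) was followed 1 h at 30 °C. Initial velocities came from linear regression of the first 15 min, giving % inhibition and IC50.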

[6] = molecular target: T1, Replicase polyprotein 1ab; experiment: Inhibition of MPro of SARS CoV-2 BetaCoV/Wuhan/WIV04/2019 incubated for 2 hrs in presence of substrate by FRET assay
SARS-CoV-2 = experiment: Antiviral activity against SARS CoV-2 USA-WA1/2020 clinical isolate infected in human Calu-3 cells assessed as reduction in viral infection incubated for 48 hrs by imaging analysis; assay type: functional, organism-based; conditions: Severe acute respiratory syndrome coronavirus 2, USA-WA1/2020, Calu-3, 48 h

Row | Compound | IC50 [1] | also measured
1 | C=CS(=O)(=O)N(c1ccc(-c2ccccc2)cc1)[C@@H](C(=O)N[C@@H](C)c1ccccc1)c1cccnc1 | 0.31 µM | CC50 [2]: 18.4 µM
2 | COc1ccc(/C=C(\C#N)C(=O)N(c2ccc(-c3ccccc3)cc2)[C@@H](C(=O)N[C@@H](C)c2ccccc2)c2cccnc2)cc1 | – | CC50 [2]: > 100 µM; CC50 at 48 h [3]: > 100 µM
3 | C#CC(=O)N(c1ccc(-c2ccccc2)cc1)[C@@H](C(=O)N[C@@H](C)c1ccccc1)c1cccnc1 | – | CC50 at 120 h [2]: 2.06 µM
4 | C#CCN(c1ccc(-c2ccccc2)cc1)C(C(=O)N[C@@H](C)c1ccccc1)c1cccnc1 (stereo partly drawn) | > 20 µM | –
5 | CCC#CC(=O)N(c1ccc(-c2ccccc2)cc1)C(C(=O)N[C@@H](C)c1ccccc1)c1cccnc1 (stereo partly drawn) | 1.65 µM | CC50 at 120 h [2]: 38.6 µM
6 | C=C(NC(C)=O)C(=O)N(c1ccc(-c2ccccc2)cc1)C(C(=O)N[C@@H](C)c1ccccc1)c1cccnc1 (stereo partly drawn) | > 20 µM | –
7 | C[C@H](NC(=O)C(c1cccnc1)N(C(=O)C1(C#N)CCN(C(=O)OC(C)(C)C)CC1)c1ccc(-c2ccccc2)cc1)c1ccccc1 (stereo partly drawn) | > 20 µM | –
8 | C[C@H](NC(=O)C(c1cccnc1)N(C(=O)/C=C/Br)c1ccc(-c2ccccc2)cc1)c1ccccc1 (stereo partly drawn) | > 20 µM | –
9 | C=C(C(=O)N(c1ccc(-c2ccccc2)cc1)C(C(=O)N[C@@H](C)c1ccccc1)c1cccnc1)c1ccccc1 (stereo partly drawn) | > 20 µM | –
10 | C[C@H](NC(=O)[C@H](c1cccnc1)N(C(=O)C#CCCl)c1ccc(-c2ccccc2)cc1)c1ccccc1 | – | CC50 [2]: 2.2 µM
11 | C[C@H](NC(=O)[C@H](c1cccnc1)N(C(=O)C#CCC#N)c1ccc(-c2ccccc2)cc1)c1ccccc1 | > 20 µM | –
12 | C[C@H](NC(=O)C(c1cccnc1)N(C(=O)/C(C#N)=C/C1CC1)c1ccc(-c2ccccc2)cc1)c1ccccc1 (stereo partly drawn) | > 20 µM | –
13 | C[C@H](NC(=O)C(c1cccnc1)N(C(=O)C(C#N)=C1CCCCC1)c1ccc(-c2ccccc2)cc1)c1ccccc1 (stereo partly drawn) | > 20 µM | –
14 | C/C=C(\C)C(=O)N(c1ccc(-c2ccccc2)cc1)C(C(=O)N[C@@H](C)c1ccccc1)c1cccnc1 (stereo partly drawn) | > 20 µM | –
15 | C#CCC(=O)N(c1ccc(-c2ccccc2)cc1)C(C(=O)N[C@@H](C)c1ccccc1)c1cccnc1 (stereo partly drawn) | 4.63 µM | –
16 | COC(=O)/C=C/C(=O)N(c1ccc(-c2ccccc2)cc1)C(C(=O)N[C@@H](C)c1ccccc1)c1cccnc1 (stereo partly drawn) | 3.97 µM | CC50 at 120 h [2]: 8.9 µM
17 | C=C(Br)C(=O)N(c1ccc(-c2ccccc2)cc1)C(C(=O)N[C@@H](C)c1ccccc1)c1cccnc1 (stereo partly drawn) | 4.26 µM | CC50 at 120 h [2]: < 3.9 µM
18 | C=C(C)C(=O)N(c1ccc(-c2ccccc2)cc1)C(C(=O)N[C@@H](C)c1ccccc1)c1cccnc1 (stereo partly drawn) | > 20 µM | –
19 | C=C(Cl)C(=O)N(c1ccc(-c2ccccc2)cc1)C(C(=O)N[C@@H](C)c1ccccc1)c1cccnc1 (stereo partly drawn) | – | CC50 [4]: < 10 µM
20 | C[C@H](NC(=O)C(c1cccnc1)N(C(=O)C#CC(C)(C)O)c1ccc(-c2ccccc2)cc1)c1ccccc1 (stereo partly drawn) | 1.28 µM | CC50 at 120 h [2]: 19.1 µM
21 | C[C@H](NC(=O)C(c1cccnc1)N(C(=O)C1=CC(=O)CC1)c1ccc(-c2ccccc2)cc1)c1ccccc1 (stereo partly drawn) | > 20 µM | –
22 | C[C@H](NC(=O)C(c1cccnc1)N(C(=O)C#CC1CC1)c1ccc(-c2ccccc2)cc1)c1ccccc1 (stereo partly drawn) | 0.85 µM | CC50 [2]: 102 µM
23 | CC(C)C#CC(=O)N(c1ccc(-c2ccccc2)cc1)C(C(=O)N[C@@H](C)c1ccccc1)c1cccnc1 (stereo partly drawn) | 4.19 µM | –
24 | CCC(=O)C(=O)N(c1ccc(-c2ccccc2)cc1)C(C(=O)N[C@@H](C)c1ccccc1)c1cccnc1 (stereo partly drawn) | 3.81 µM | –

Row | Compound | IC50 [1] | also measured
25 | CC(C)=CC(=O)N(c1ccc(-c2ccccc2)cc1)C(C(=O)N[C@@H](C)c1ccccc1)c1cccnc1 (stereo partly drawn) | > 20 µM | –
26 | C=CC(=O)N(c1ccc(-c2ccccc2)cc1)C(C(=O)N[C@@H](C)c1ccccc1)c1cccnc1 (stereo partly drawn) | – | IC50 [5]: > 20 µM
27 | C[C@H](NC(=O)[C@@H](c1cccnc1)N(C(=O)C#CCC#N)c1ccc(-c2ccccc2)cc1)c1ccccc1 | 0.5 µM | CC50 at 120 h [2]: > 100 µM; Ki [6]: 0.345 µM; EC50 (SARS-CoV-2): 2.92 µM; CC50 at 48 h [3]: > 100 µM
28 | CC#CC(=O)N(c1ccc(-c2ccccc2)cc1)C(C(=O)N[C@@H](C)c1ccccc1)c1cccnc1 (stereo partly drawn) | – | CC50 at 120 h [2]: 18 µM
29 | C[C@H](NC(=O)C(c1cccnc1)N(C(=O)/C=C/c1ccco1)c1ccc(-c2ccccc2)cc1)c1ccccc1 (stereo partly drawn) | 15.4 µM | –
30 | C[C@H](NC(=O)C(c1cccnc1)N(C(=O)/C=C\I)c1ccc(-c2ccccc2)cc1)c1ccccc1 (stereo partly drawn) | > 20 µM | –
31 | C#CC(=O)N(c1ccc(-c2ccccc2)cc1)[C@H](C(=O)N[C@@H](C)c1ccccc1)c1cccnc1 | – | CC50 at 120 h [2]: 2.8 µM
32 | C=CS(=O)(=O)N(c1ccc(-c2ccccc2)cc1)[C@H](C(=O)N[C@@H](C)c1ccccc1)c1cccnc1 | 6.49 µM | –
33 | CC(=O)/C=C/C(=O)N(c1ccc(-c2ccccc2)cc1)C(C(=O)N[C@@H](C)c1ccccc1)c1cccnc1 (stereo partly drawn) | 17 µM | –
34 | C=C(F)C(=O)N(c1ccc(-c2ccccc2)cc1)C(C(=O)N[C@@H](C)c1ccccc1)c1cccnc1 (stereo partly drawn) | > 20 µM | –
35 | C[C@H](NC(=O)C(c1cccnc1)N(C(=O)C#CC(C)(C)F)c1ccc(-c2ccccc2)cc1)c1ccccc1 (stereo partly drawn) | > 20 µM | –
36 | C[C@H](NC(=O)C(c1cccnc1)N(C(=O)/C=C/C(=O)O)c1ccc(-c2ccccc2)cc1)c1ccccc1 (stereo partly drawn) | 12.4 µM | CC50 at 120 h [2]: > 250 µM
37 | C[C@H](NC(=O)C(c1cccnc1)N(C(=O)C1(C#N)CC1)c1ccc(-c2ccccc2)cc1)c1ccccc1 (stereo partly drawn) | > 20 µM | –
38 | C[C@H](NC(=O)C(c1cccnc1)N(C(=O)C(=O)N1CCN(C)CC1)c1ccc(-c2ccccc2)cc1)c1ccccc1 (stereo partly drawn) | > 20 µM | –
39 | C=C(C(=O)N(c1ccc(-c2ccccc2)cc1)C(C(=O)N[C@@H](C)c1ccccc1)c1cccnc1)C(F)(F)F (stereo partly drawn) | 4.36 µM | CC50 at 120 h [2]: < 3.9 µM
40 | C[C@H](NC(=O)C(c1cccnc1)N(C(=O)C1=CCCCC1)c1ccc(-c2ccccc2)cc1)c1ccccc1 (stereo partly drawn) | > 20 µM | –
41 | C[C@H](NC(=O)[C@@H](c1cccnc1)N(C(=O)C#CCCl)c1ccc(-c2ccccc2)cc1)c1ccccc1 | – | CC50 [2]: 2 µM
42 | C#CCCC(=O)N(c1ccc(-c2ccccc2)cc1)C(C(=O)N[C@@H](C)c1ccccc1)c1cccnc1 (stereo partly drawn) | > 20 µM | –
43 | C[C@H](NC(=O)C(c1cccnc1)N(C(=O)C(F)(F)S(=O)(=O)F)c1ccc(-c2ccccc2)cc1)c1ccccc1 (stereo partly drawn) | > 20 µM | –
44 | CC(C)/C=C(\C#N)C(=O)N(c1ccc(-c2ccccc2)cc1)C(C(=O)N[C@@H](C)c1ccccc1)c1cccnc1 (stereo partly drawn) | > 20 µM | –
45 | C[C@H](NC(=O)C(c1cccnc1)N(C(=O)C1(C#N)CCOCC1)c1ccc(-c2ccccc2)cc1)c1ccccc1 (stereo partly drawn) | > 20 µM | –
46 | CO/C=C/C(=O)N(c1ccc(-c2ccccc2)cc1)C(C(=O)N[C@@H](C)c1ccccc1)c1cccnc1 (stereo partly drawn) | > 20 µM | –
47 | C[C@H](NC(=O)C(c1cccnc1)N(C(=O)/C=C/Cl)c1ccc(-c2ccccc2)cc1)c1ccccc1 (stereo partly drawn) | > 20 µM | –
48 | CCC(CC)COC(=O)[C@H](C)N[P@](=O)(OC[C@H]1O[C@@](C#N)(c2ccc3c(N)ncnn23)[C@H](O)[C@@H]1O)Oc1ccccc1 [REMDESIVIR] | – | CC50 at 120 h [2]: > 10 µM; EC50 (SARS-CoV-2): 0.17 µM; CC50 at 48 h [3]: > 10 µM
